The record followed here is PubChem BioAssay.

Assay [1] is described as follows: inhibitors of TNFa-induced NFkB p65 translocation, primary screen, imaging, HUVEC, MLSMR starter and 10KST1 sets (AID 438;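 active = inhibition above 20% together with a positive visual image hit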;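 note: compound added about 3h40 before a 20 min TNFalpha stimulation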;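 for inhibition: signal is the nuclear over cytoplasmic p65 intensity ratio per well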). The settings on record: HUVEC TNFa-induced p65 nuclear translocation; cell count: measured here: nuclei count (cytotoxicity indicator), at 2.08 µM; inhibition: at 2 µM, stronger effect = higher value, 0% TNFa-plus-vehicle, 100% no-TNFa wells.
Assay [2] can be described thus: reduction of polyQ htt aggregates in cells – imaging, exon1htt(103Q)mCFP cells, high-content imaging, primary screen (AID 483;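 active = visual image review flags a hit and inhibition of aggregation exceeds 20%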;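 note: compound exposure lasted 3 days before fixation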;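 for nuclei count: percent of the per-plate median nuclei count of sample wells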). As to conditions: exon1htt(103Q)mCFP cell line, aggregate imaging, at 2 µM; inhibition of aggregation: stronger effect = higher value; nuclei count: measured here: cell count, toxicity.
Assay [3] is described as follows: endothelial E-selectin expression blockers – imaging, HUVEC, immunofluorescence, MLSMR starter and 10KST1 sets, primary screen (AID 487;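 active = visually confirmed hit in the image check and inhibition above 20%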;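 for inhibition: signal is fraction of cell area covered by stained E-selectin grains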;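 for nuclei count: 100% = median nuclei count of all wells on the same plate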). As to conditions: HUVEC TNFalpha-induced E-selectin immunofluorescence imaging, at 2 µM; inhibition: stronger effect = higher value; nuclei count: measured here: cell number, toxicity.
The target of assay [4] is Voltage-gated potassium channel subunit beta-2 (Rattus norvegicus) (UniProt P62483). In words: inhibitors of rat Kvbeta2 reductase activity – biochemical, NADPH fluorescence, primary screen (AID 622;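 active = fluorescence slope higher than the sample average by over 3 SD, cut at about -0.22 in these data, passing the limit was not always enough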;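 note: slope of raw intensity against log time taken from 70 to 1610 s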). The settings on record: recombinant KvBeta, 4-cyanobenzaldehyde reduction, at 10 µM, stronger effect = higher value.
Voltage-gated potassium channel subunit beta-2 (Rattus norvegicus), sequence (P62483 whole entry, looked up): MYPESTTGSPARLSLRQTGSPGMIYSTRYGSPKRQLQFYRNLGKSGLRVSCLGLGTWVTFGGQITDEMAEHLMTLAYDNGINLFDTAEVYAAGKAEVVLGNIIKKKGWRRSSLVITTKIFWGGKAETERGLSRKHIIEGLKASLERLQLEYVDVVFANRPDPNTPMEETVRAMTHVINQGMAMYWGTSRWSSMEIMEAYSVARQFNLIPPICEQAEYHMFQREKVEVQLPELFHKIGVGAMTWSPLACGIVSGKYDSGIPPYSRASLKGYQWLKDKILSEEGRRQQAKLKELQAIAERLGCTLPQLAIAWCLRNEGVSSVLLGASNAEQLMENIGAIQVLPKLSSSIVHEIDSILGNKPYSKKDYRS
Assay [5] shares this target. In words: enhancers of rat Kvbeta2 NADPH turnover – biochemical, NADPH fluorescence, primary screen (AID 623;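 active = NADPH fluorescence slope more negative than the mean of all samples by about 3 SD, 99.7% confidence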;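 note: fluorescence intensity change per second fitted from 20 to 320 s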). The settings on record: Recombinant KvBeta, NADPH fluorescence decrease slope, 10 min; at 10 µM; stronger effect = lower value.
Assay [6] concerns the target Muscarinic acetylcholine receptor M4 (Homo sapiens) (UniProt P08173). In words: M4-linked GIRK flux change, two-sided – cell-based, HEK293 M4/GIRK, thallium flux, BTC-AM, M4 allosteric agonist project, primary screen (AID 625).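 Note: thallium influx through GIRK channels coupled to M4 in HEK293 cells with BTC-AM dye.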 As to conditions: at 10 µM, actives lie on both sides. Put shortly:
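Material: HEK293 cells with M4 receptor and GIRK channels; Times: cells overnight at 37 °C, BTC-AM loading 1 h, reads 2 min total; Technique: kinetic BTC-AM fluorescence sampled at 1 Hz, 10 s pre-addition baseline; Read-out basis: slope over 15–24 s of trace normalized to starting intensity; Controls: carbachol positive, DMSO negative.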

Assay [7] in a line: blockers of RIG-like receptor reporter activation – cell-based, Sendai virus stimulus, luciferase, 10K MLSCN set, TLR/RLR signaling modifier project, primary screen (AID 602276;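 active = inhibition at or above 50% at 10 µM; inactive = inhibition below 50%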;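 note: firefly luciferase from ISG56 promoter only with Renilla not read in this screen; 0% = Sendai virus plus DMSO and 100% = medium plus DMSO without virus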). As to conditions: HEK293 RL24 IRF3 luciferase reporter, at 10 µM, stronger effect = higher value.
The nature of assay [8]: TLR3 IRF3 reporter activation blockers – cell-based, poly I:C stimulus, luciferase, 10K MLSCN set, primary screen (AID 602277;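 active = inhibition of the reporter signal at or above 50%; inactive = inhibition below 50%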). As to conditions: HEK293-TLR3 RL24 IRF3 luciferase reporter, at 10 µM, stronger effect = higher value.

Activity calls are given as the source filed them.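 Rule for the calls, unless noted: active = fluorescence slope after compound addition differing from the mean of all tested samples at 99.7% confidence, mostly higher but some lower; inactive = the rest.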

Muscarinic acetylcholine receptor M4 (Homo sapiens), sequence (P08173 whole entry, looked up): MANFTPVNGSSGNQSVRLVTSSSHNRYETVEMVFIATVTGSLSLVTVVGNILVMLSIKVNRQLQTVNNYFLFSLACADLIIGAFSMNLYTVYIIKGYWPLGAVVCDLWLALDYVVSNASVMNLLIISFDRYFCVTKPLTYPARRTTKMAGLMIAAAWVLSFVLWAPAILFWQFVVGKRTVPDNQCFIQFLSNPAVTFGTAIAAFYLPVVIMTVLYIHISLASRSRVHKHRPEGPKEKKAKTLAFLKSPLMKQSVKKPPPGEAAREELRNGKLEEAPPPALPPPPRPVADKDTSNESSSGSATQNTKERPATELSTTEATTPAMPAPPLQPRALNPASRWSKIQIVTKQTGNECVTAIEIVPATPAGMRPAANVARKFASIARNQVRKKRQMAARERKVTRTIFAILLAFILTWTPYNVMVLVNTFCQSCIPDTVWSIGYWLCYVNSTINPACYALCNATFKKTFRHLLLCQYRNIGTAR

`COc1ccc(Cn2c(C)nc3c(c2=O)c2nc4ccccc4nc2n3Cc2ccco2)cc1`: in assay [1], the cell count is 375. Moreover, the inhibition is -0.6% (inactive) in assay [1], -42.4% (inactive) in assay [3], 23.6% (inactive) in assay [7] and 9.91% (inactive) in assay [8]. The inhibition of aggregation in assay [2] was -1.8% (inactive). The nuclei count amounted to 100% in assay [2] and 119% in assay [3]. Also, the figures for the fluorescence slope in assay [4] and in assay [6] were -0.368 (inactive) and 0.00431 (inactive), respectively. Further, in assay [5], the NADPH fluorescence slope is -4.4e-06 (inactive).

As for `Cn1c(SCC(N)=O)nnc1C1CCN(S(=O)(=O)c2ccccc2C(F)(F)F)CC1`, the cell count in assay [1] came to 554. The inhibition was -12.3% (inactive) in assay [1], 33.9% (inactive) in assay [3], 10.8% (inactive) in assay [7] and 19.2% (inactive) in assay [8]. For the same compound, in assay [2], the inhibition of aggregation is 4% (inactive). The nuclei count in assay [2] was 88.2%; in assay [3], 96.6%. Besides, the fluorescence slope is -0.214 (inactive) in assay [4] and 0.00588 (inactive) in assay [6]. For the same compound, the NADPH fluorescence slope in assay [5] is -3.4e-05 (inactive).

With `CC1CCN(C(=O)c2ccc(C(=O)N3CCC(C)CC3)cc2)CC1`, the cell count in assay [1] came to 348. Further, the inhibition in assay [1] is 4.7% (inactive); in assay [3], 33.2% (inactive); in assay [7], 12.9% (inactive); in assay [8] it was 12.8% (inactive). The inhibition of aggregation in assay [2] was 2.4% (inactive). In addition, the nuclei count in assay [2] was 95.8%; in assay [3], 76.8%. Further, the figures for the fluorescence slope in assay [4] and in assay [6] were -0.459 (inactive) and 0.00464 (inactive), respectively. Also, the NADPH fluorescence slope in assay [5] was -3e-05 (inactive).

With `Cc1ccc(-c2nnc3ccc(SCC(=O)NCc4ccco4)nn23)cc1`, the cell count in assay [1] amounted to 421. Also, the inhibition is 0.7% (inactive) in assay [1], 17.1% (inactive) in assay [3], 4.93% (inactive) in assay [7] and 7.2% (inactive) in assay [8]. Further, in assay [2], the inhibition of aggregation is 0.7% (inactive). Moreover, the figures for the nuclei count in assay [2] and in assay [3] were 117% and 99.7%, respectively. Moreover, the fluorescence slope in assay [4] was -0.234 (inactive); in assay [6], 0.00584 (inactive). The NADPH fluorescence slope in assay [5] was -7.9e-06 (inactive).

On to `O=C1NC(=O)C2(CCC(C(=O)O)C2)N1` (centres undefined), for which the cell count in assay [1] amounted to 557. In addition, the inhibition in assay [1] is -17.5% (inactive); in assay [3] it was -72.3% (inactive); in assay [7], 13.2% (inactive); in assay [8], 17.5% (inactive). For the same compound, in assay [2], the inhibition of aggregation was -0.1% (inactive). Besides, the nuclei count in assay [2] was found to be 100%; in assay [3], 119%. In addition, the fluorescence slope in assay [4] is -0.408 (inactive); in assay [6], 0.00541 (inactive). Also, the NADPH fluorescence slope in assay [5] is 3.7e-05 (inactive).

Take `CCn1cc(C(=O)N2CCCC2)c(=O)c2cc(S(=O)(=O)N3CCOCC3)ccc21`: the cell count in assay [1] amounted to 542. For the same compound, the inhibition is -1% (inactive) in assay [1], 14.8% (inactive) in assay [3], 1.49% (inactive) in assay [7] and 12.8% (inactive) in assay [8]. In assay [2], the inhibition of aggregation was -13.1% (inactive). In addition, the nuclei count worked out at 100% in assay [2] and 113% in assay [3]. In addition, the fluorescence slope in assay [4] was -0.427 (inactive); in assay [6], 0.00706 (inactive). Moreover, the NADPH fluorescence slope in assay [5] is -7.4e-05 (inactive).

As to `O=C1C2CCCN2C(c2ccc(Cl)cc2)N1c1nccs1` (centres undefined), the cell count in assay [1] was 378. Also, the inhibition in assay [1] is -7.5% (inactive); in assay [3] it was 12.8% (inactive); in assay [7], 11.3% (inactive); in assay [8], 13.5% (inactive). For the same compound, in assay [2], the inhibition of aggregation is -18.3% (inactive). Besides, the nuclei count in assay [2] came out at 99.7%; in assay [3], 92.8%. The fluorescence slope in assay [4] was -0.556 (inactive); in assay [6] it was 0.00531 (inactive). Further, in assay [5], the NADPH fluorescence slope is -6e-05 (inactive).

In the case of `ON1C2CCCCC2N(O)C1c1c(F)c(F)c(F)c(F)c1F` (centres undefined), the cell count in assay [1] was found to be 431. The inhibition is 4.1% (inactive) in assay [1], -53.7% (inactive) in assay [3], 15.7% (inactive) in assay [7] and 22% (inactive) in assay [8]. Further, the inhibition of aggregation in assay [2] is -6.9% (inactive). The values for the nuclei count in assay [2] and in assay [3] were 105% and 102%, respectively. Also, the fluorescence slope in assay [4] was -0.546 (inactive); in assay [6], 0.00415 (inactive). Moreover, in assay [5], the NADPH fluorescence slope is -2.9e-05 (inactive).

In the case of `O=C(COc1ccc(Cl)cc1)Nc1ncccn1`, in assay [1], the cell count worked out at 436. Moreover, the inhibition in assay [1] is -3.8% (inactive); in assay [3] it was -12.3% (inactive); in assay [7], 14.4% (inactive); in assay [8], -0.516% (inactive). Also, the inhibition of aggregation in assay [2] was 4.3% (inactive). In addition, the values for the nuclei count in assay [2] and in assay [3] were 98.6% and 87.1%, respectively. The fluorescence slope in assay [4] was -0.456 (inactive); in assay [6] it was 0.00491 (inactive). The NADPH fluorescence slope in assay [5] was -7.3e-05 (inactive).

As to `O=C(Nc1nncs1)c1ccccc1NS(=O)(=O)c1cccs1`, the cell count in assay [1] came out at 326. The inhibition in assay [1] was 21.9% (inactive); in assay [3] it was -44.6% (inactive); in assay [7], -6.81% (inactive); in assay [8], -4.84% (inactive). In addition, the inhibition of aggregation in assay [2] is 5.1% (inactive). Also, the nuclei count came out at 111% in assay [2] and 108% in assay [3]. The fluorescence slope is -0.0751 (inactive) in assay [4] and 0.00575 (inactive) in assay [6]. Also, the NADPH fluorescence slope in assay [5] was -1.1e-05 (inactive).

For the compound `CCOc1ccc2cc(C#N)c(SCC(=O)N3CCCC3)nc2c1`, in assay [1], the cell count stood at 451. Also, the inhibition was -6.5% (inactive) in assay [1], -32% (inactive) in assay [3], -13.8% (inactive) in assay [7] and -15.2% (inactive) in assay [8]. Further, the inhibition of aggregation in assay [2] is 3.1% (inactive). For the same compound, the nuclei count in assay [2] came out at 99.8%; in assay [3], 109%. Moreover, the fluorescence slope in assay [4] is -0.551 (inactive); in assay [6], 0.00682 (inactive). In addition, in assay [5], the NADPH fluorescence slope is -5.2e-05 (inactive).

Take `Cc1noc(C)c1S(=O)(=O)N1CCC(C(=O)Nc2ccccn2)CC1`: in assay [1], the cell count is 281. For the same compound, the inhibition was -5.2% (inactive) in assay [1], -46% (inactive) in assay [3], 13.8% (inactive) in assay [7] and 21.1% (inactive) in assay [8]. For the same compound, in assay [2], the inhibition of aggregation was -0.6% (inactive). For the same compound, the nuclei count stood at 96.1% in assay [2] and 128% in assay [3]. Besides, the fluorescence slope in assay [4] was -0.404 (inactive); in assay [6], 0.00606 (inactive). The NADPH fluorescence slope in assay [5] is 3.5e-05 (inactive).

For `Cc1nn(-c2ccc(F)cc2)c2nc(N)c(C#N)c(-c3cccs3)c12`, in assay [1], the cell count stood at 483. Moreover, the inhibition in assay [1] is 5.7% (inactive); in assay [3] it was -126% (inactive); in assay [7] it was 12.4% (inactive); in assay [8] it was 20.7% (inactive). Further, the inhibition of aggregation in assay [2] is 3% (inactive). Besides, the nuclei count in assay [2] was found to be 81.1%; in assay [3], 160%. Moreover, the fluorescence slope was -0.437 (inactive) in assay [4] and 0.00193 (inactive) in assay [6]. For the same compound, the NADPH fluorescence slope in assay [5] was -1.4e-05 (inactive).

For `COc1ccccc1N1CCN(CCCNC(=O)Nc2ccccc2)CC1`, in assay [1], the cell count amounted to 377. The inhibition in assay [1] is 8.7% (inactive); in assay [3], -129% (inactive); in assay [7], 15.3% (inactive); in assay [8] it was 23.9% (inactive). In addition, the inhibition of aggregation in assay [2] was 8.2% (inactive). In addition, the nuclei count in assay [2] is 96.1%; in assay [3] it was 106%. In addition, the fluorescence slope was -0.449 (inactive) in assay [4] and 0.00541 (inactive) in assay [6]. In addition, in assay [5], the NADPH fluorescence slope is 1.8e-05 (inactive).
